Reference: PMC7453568 (ACS Central Science, 2020)
“Also recorded” adds a separate entry of the source.

Tests used:
KRAS^G12C [1] = target: T1, KRAS^G12C (Homo sapiens, UniProt P01116, G12C); experiment: KRAS^G12C degradation, total KRAS levels by immunoblotting; format: cell-based
KRAS^G12C [2] = target: T1, KRAS^G12C; experiment: KRAS^G12C engagement, band shift of PROTAC-conjugated KRAS on immunoblot; format: cell-based; settings: 2.5 μM
Summary of the method: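 KRAS was immunoblotted from independent wells harvested the same day. Engagement was the intensity of the higher-molecular-weight, PROTAC-modified band relative to unbound KRAS in DMSO samples. Mean ± SD, two biological replicates.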

KRAS^G13D = KRAS^G13D (Homo sapiens, UniProt P01116, G13D); experiment: KRAS engagement/degradation in HCT 116 cells; format: cell-based; settings: HCT 116 cells (heterozygous KRAS^G13D), up to 10 μM
pErk = experiment: Erk signaling; format: cell-based, human; settings: for pErk: MIA PaCa-2 and NCI-H23 cells, 6 and 24 h
Summary of the method: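 Human KRAS^G12C cancer cells were treated for 24 h over a degrader dose range (NCI-H2030, heterozygous NCI-H23). Separately, MIA PaCa-2 and NCI-H23 received degrader or parent covalent inhibitor for 6 and 24 h, and time courses used 2.5 μM degrader. pErk and total Erk were immunoblotted and quantified against DMSO-treated cells. Lysates came from independent wells harvested the same day. Time-course data: mean ± SD, two biological replicates.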

NCI-H2030 cells = experiment: Cell viability assay; format: cell-based, human; settings: homozygous NCI-H2030 cells, MTS, 72 h
NCI-H23 cells = experiment: Cell viability assay; format: cell-based, human; settings: heterozygous NCI-H23 cells, MTS, 72 h
[3] = MIA PaCa-2, NCI-H23 and SW1573 cells, 2.5 μM, 6-72 h time course
[4] = NCI-H2030 cells, 2.5 μM, 24 h time course

For C=C(F)C(=O)N1CCN(c2nc(OC[C@@H]3CCCN3CCCOCCC(=O)N[C@H](C(=O)N3C[C@H](O)C[C@H]3C(=O)NCc3ccc(-c4scnc4C)cc3)C(C)(C)C)nc3c2CCN(c2cccc4cccc(Cl)c24)C3)C[C@@H]1CC#N [LC-2], the Dmax (KRAS^G12C [1]; MIA PaCa-2, MIA PaCa-2 cells, KRAS^G12C +/+, 24 h) was roughly 75%, the “duration of KRAS degradation” value (KRAS^G12C [1]; [3]) was “sustained up to 72 h” and the “time to maximal KRAS degradation” value (KRAS^G12C [1]; [3]) was no more than 24 h. For the same compound, the Dmax (KRAS^G12C [1]; NCI-H23, NCI-H23 cells, KRAS^G12C +/−, 24 h) was roughly 90%, the KRAS degradation (KRAS^G12C [1]; NCI-H23 cells (heterozygous)) was greater than 50% and the “KRAS degradation with neddylation inhibition” value (KRAS^G12C [1]; NCI-H23 cells, 2.5 μM LC-2, 24 h) was “rescues; also recorded: rescued KRAS degradation”. For the same compound, the “KRAS^G12C level rebound” value (KRAS^G12C [1]; NCI-H23 cells, 2.5 μM, 72 h time course) was “began to rebound at 72 h”, the Dmax (KRAS^G12C [1]; NCI-H358, NCI-H358 cells, KRAS^G12C +/−, 24 h) was roughly 40% and the Dmax (KRAS^G12C [1]; NCI-H2030, NCI-H2030 cells, KRAS^G12C +/+, 24 h) was roughly 75%. The “KRAS^G12C levels with neddylation inhibitor MLN4924” value (KRAS^G12C [1]; NCI-H2030 cells, 1 μM MLN4924, 2.5 μM LC-2, 4 h) was “rescued KRAS^G12C levels”, the “KRAS^G12C levels with proteasome inhibitor epoxomicin” value (KRAS^G12C [1]; NCI-H2030 cells, 1 μM epoxomicin, 2.5 μM LC-2, 4 h) was “rescued KRAS^G12C levels” and the “KRAS^G12C degradation” value (KRAS^G12C [1]; NCI-H2030 cells, 2.5 μM, 4 h) was roughly 65%. The “persistence of maximal degradation” value (KRAS^G12C [1]; [4]) was “persisted up to 24 h; also recorded: maintained up to 24 h”, the “time to maximum degradation” value (KRAS^G12C [1]; [4]) was no more than 8 h and the “lowest concentration inducing maximal degradation of endogenous KRAS^G12C” value (KRAS^G12C [1]; NCI-H2030 cells, 24 h) was 2.5 µM. For the same compound, the “KRAS levels, dose response” value (KRAS^G12C [1]; NCI-H2030 cells, 24 h, increasing concentrations) was “degrades KRAS^G12C in a dose-dependent manner”, the Dmax (KRAS^G12C [1]; SW1573, SW1573 cells, KRAS^G12C +/+, 24 h) was roughly 90% and the “time to maximal degradation” value (KRAS^G12C [1]; SW1573 cells, 2.5 μM, 24 h time course) was 12 h. For the same compound, the “time at which KRAS^G12C binding/engagement is seen” value (KRAS^G12C [2]; NCI-H2030 cells) was no more than 1 h, the “time at which KRAS engagement is seen” value (KRAS^G12C [2]; SW1573 cells) was no more than 1 h and the “engagement or degradation of KRAS^G13D” value (KRAS^G13D) was “No engagement or degradation”. The pErk (pErk; 2.5 μM) was “suppressed”, the “pErk signaling, dose response” value (pErk; NCI-H23 cells, 24 h) was “dose-dependent decrease” and the “pErk signaling, dose response” value (pErk; NCI-H2030 cells, 24 h) was “dose-dependent decrease”. The “pErk levels versus DMSO-treated cells” value (pErk; SW1573 cells, 2.5 μM, 24 h) was “significantly lower”, the “total Erk versus DMSO” value (pErk; SW1573 cells, 2.5 μM, all time points) was “increased” and the “phosphorylated Erk” value (pErk; SW1573 cells, 2.5 μM, between 1 and 4 h) was “inhibited”. For the same compound, the pErk levels (pErk; SW1573 cells, 2.5 μM, between 8 and 24 h) was “rebounded”.

For C=C(F)C(=O)N1CCN(c2nc(OC[C@@H]3CCCN3C)nc3c2CCN(c2cccc4cccc(Cl)c24)C3)C[C@@H]1CC#N [MRTX849], the pErk (pErk; 0.10 μM) was “suppressed”, the “cell viability (antiproliferative potency)” value (NCI-H2030 cells) was “more antiproliferative” and the “cell viability (antiproliferative potency)” value (NCI-H23 cells) was “more antiproliferative”.
